Measurements as given in ChEMBL document CHEMBL2346655, “Synthesis and in vitro biological evaluation of 2,6,9-trisubstituted purines targeting multiple cyclin-dependent kinases” (Eur J Med Chem, 2013).
Activity calls are given as the source filed them. The calls are words filed in the database; no cut-off is given here.

Experiments:
HCT-116 [1] = experiment: Induction of apoptosis in human HCT116 cells assessed as decrease in MCL1 level after 24 hrs by immunoblotting analysis; format: functional, cell-based
How it was run: (§1)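 Cells were treated for 24 h, harvested directly into Laemmli sample buffer, and run on SDS-PAGE. Proteins were blotted to nitrocellulose, blocked, probed overnight with primary antibodies, then with peroxidase-linked secondaries. Bands were detected by ECL with a CCD camera. PCNA and tubulin served as loading references.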

K562 [2] = experiment: Cell cycle arrest in human K562 cells assessed as accumulation at subG1 phase at 1 uM after 24 hrs by propidium iodide staining-based flow cytometric analysis (reference value: 2.4%); format: functional
How it was run: (§2)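 Sub-confluent cells treated at several concentrations for 24 h, then pulsed with 10 μM BrdU for 30 min at 37 °C before harvest. Cells were PBS-washed, fixed in 70% ethanol, denatured in 2 M HCl and neutralized. Stained with fluorescein anti-BrdU and propidium iodide; DNA content read by flow cytometry with 488 nm excitation.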

HOS = experiment: Cytotoxicity against human HOS cells assessed as reduction in number of viable cells after 72 hrs by fluorescence assay; format: functional, cell-based
How it was run: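 Three-fold compound dilutions tested in triplicate on cultured cells for 72 h. Viable cells detected by adding Calcein AM and reading fluorescence at 485/538 nm (ex/em).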

HCT-116 [3] = experiment: Cell cycle arrest in human HCT116 cells assessed as accumulation at subG1 phase at 5 uM after 24 hrs by propidium iodide staining-based flow cytometric analysis (reference value: 1.4%); format: functional; how it was run: as §2
K562 [4] = experiment: Cell cycle arrest in human K562 cells assessed as accumulation at G1 phase at 0.2 uM after 24 hrs by propidium iodide staining-based flow cytometric analysis (reference value: 47.3%); format: functional; how it was run: as §2
K562 [5] = experiment: Cell cycle arrest in human K562 cells assessed as accumulation at S phase after 24 hrs by BrdU incorporation assay; format: functional, cell-based
How it was run: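 Sub-confluent cells were exposed to compound for 24 h, then pulse-labeled with 10 μM BrdU for 30 min at 37 °C. After ethanol (70%) fixation and 2 M HCl denaturation, cells were stained with fluorescein anti-BrdU antibody plus propidium iodide. The BrdU-positive S-phase fraction was quantified by flow cytometry (488 nm laser).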

HCT-116 [6] = experiment: Cell cycle arrest in human HCT116 cells assessed as accumulation at G1 phase at 5 uM after 24 hrs by propidium iodide staining-based flow cytometric analysis (reference value: 48.8%); format: functional; how it was run: as §2
CCRF-CEM = experiment: Ratio of roscovitine IC50 to compound IC50 for human CEM cells; format: functional
How it was run: (§3)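 Cytotoxicity IC50s underlying the ratio: cells treated in triplicate with three-fold compound dilutions for 72 h, then Calcein AM added and live-cell fluorescence read at 485/538 nm (ex/em).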

[7] = target: T1, CDK9/cyclin T1 (Homo sapiens) (UniProt O60563+P50750); experiment: Inhibition of CDK9/CyclinT1 in human HCT116 cells assessed as decrease in Mdm2 expression at 1 to 5 uM after 24 hrs by immunoblotting analysis; format: cell-based; conditions: HCT-116
How it was run: (§4)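 Immunoblot: cells lysed by harvesting in Laemmli sample buffer, proteins run on SDS-PAGE, electroblotted to nitrocellulose, blocked, primary antibodies overnight, peroxidase-conjugated secondaries, ECL detection by CCD camera. Antibodies included anti-phospho RNA polymerase II (S2), anti-RNA polymerase II (ARNA-3), anti-p53 (DO-1), anti-p21waf1 (118), anti-PCNA.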

[8] = target: T2, Cyclin-dependent kinase 7/ cyclin H (Homo sapiens) (UniProt P51946+P50613); experiment: Inhibition of CDK7/CyclinH/MAT1-mediated phosphorylation of RNA polymerase 2 at Ser5 in human HCT116 cells up to 25 uM after 24 hrs by immunoblotting analysis; format: cell-based; conditions: HCT-116
K562 [9] = experiment: Cell cycle arrest in human K562 cells assessed as accumulation at S phase at 0.2 uM after 24 hrs by propidium iodide staining-based flow cytometric analysis (reference value: 38.8%); format: functional; how it was run: as §2
G-361 = experiment: Ratio of roscovitine IC50 to compound IC50 for human G361 cells; format: functional; how it was run: as §3
K562 [10] = experiment: Ratio of roscovitine IC50 to compound IC50 for human K562 cells; format: functional; how it was run: as §3
HCT-116 [11] = experiment: Induction of apoptosis in human HCT116 cells assessed as caspase-3/7 activation up to 25 uM by fluorescence assay; format: functional, cell-based
How it was run: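 After 24 h treatment, cells were lysed on ice for 20 min in pH 7.4 HEPES/KCl/EDTA/EGTA/0.2% CHAPS buffer with protease inhibitors and cleared at 10,000 × g for 30 min at 4 °C. Protein was equalized, then incubated for 1 h with 100 μM Ac-DEVD-AMC in PIPES buffer pH 7.3 containing DTT. Fluorescence was read at 355/460 nm; 100 μM Ac-DEVD-CHO served as the negative control.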

HCT-116 [12] = experiment: Induction of apoptosis in human HCT116 cells assessed as PARP cleavage up to 5 uM after 24 hrs by immunoblotting analysis; format: functional, cell-based; how it was run: as §1
[13] = target: T2, Cyclin-dependent kinase 7/ cyclin H (Homo sapiens); experiment: Inhibition of CDK7/CyclinH/MAT1-mediated phosphorylation of RNA polymerase 2 at Ser2 in human HCT116 cells up to 25 uM after 24 hrs by immunoblotting analysis; format: cell-based; conditions: HCT-116
How it was run: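 Treated cells were lysed in Laemmli buffer and separated by SDS-PAGE, then transferred to nitrocellulose. Blots were probed overnight with phospho-RNA polymerase II (S2) and total RNA polymerase II (clone ARNA-3) antibodies, followed by peroxidase secondaries. Signal was developed by ECL on a CCD camera.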

HCT-116 [14] = experiment: Induction of apoptosis in human HCT116 cells assessed as change in PUMA level up to 5 uM after 24 hrs by immunoblotting analysis; format: functional, cell-based; how it was run: as §1
[15] = target: T1, CDK9/cyclin T1 (Homo sapiens); experiment: Inhibition of CDK9/CyclinT1-mediated phosphorylation of RNA polymerase 2 at Ser5 in human K562 cells up to 25 uM after 24 hrs by immunoblotting analysis; format: cell-based; how it was run: as §4
HCT-116 [16] = experiment: Cell cycle arrest in human HCT116 cells assessed as accumulation at G1 phase at 1 uM after 24 hrs by propidium iodide staining-based flow cytometric analysis (reference value: 48.8%); format: functional; how it was run: as §2
[17] = target: T1, CDK9/cyclin T1 (Homo sapiens); experiment: Inhibition of CDK9/CyclinT1 in human HCT116 cells assessed as increase in p53 expression at 1 to 5 uM after 24 hrs by immunoblotting analysis; format: cell-based; conditions: HCT-116; how it was run: as §4
[18] = target: Cyclin-dependent kinase 2/cyclin E1 (Homo sapiens, UniProt P24941); experiment: Inhibition of CDK2/Cyclin E (unknown origin) expressed in Sf9 cells using histone H1 as substrate
K562 [19] = experiment: Cell cycle arrest in human K562 cells assessed as accumulation at subG1 phase at 5 uM after 24 hrs by propidium iodide staining-based flow cytometric analysis (reference value: 2.4%); format: functional; how it was run: as §2
HCT-116 [20] = experiment: Cell cycle arrest in human HCT116 cells assessed as accumulation at subG1 phase at 1 uM after 24 hrs by propidium iodide staining-based flow cytometric analysis (reference value: 1.4%); format: functional; how it was run: as §2
K562 [21] = experiment: Cell cycle arrest in human K562 cells assessed as accumulation at G2/M phase at 1 uM after 24 hrs by propidium iodide staining-based flow cytometric analysis (reference value: 13.8%); format: functional; how it was run: as §2

CC[C@@H](Nc1nc(NCc2cc(Cl)ccc2O)c2ncn(C(C)C)c2n1)C(C)O (mixture of isomers)
Activity (HCT-116 [1]): Dose-dependent effect | Activity (K562 [2]): 3.3% | IC50 (HOS): 2700 nM | Activity (HCT-116 [3]): 4.6% | Activity (K562 [4]): 34.7% | Activity (K562 [5]): Dose-dependent effect | Activity (HCT-116 [6]): 29.5% | Ratio IC50 (CCRF-CEM): >9 | inhibition [7]: Active | inhibition [8]: Active | Activity (K562 [9]): 38.5% | Ratio IC50 (G-361): >9 | Ratio IC50 (K562 [10]): >9 | Activity (HCT-116 [11]): Active | Activity (HCT-116 [12]): Active | inhibition [13]: Active | Activity (HCT-116 [14]): inactive | inhibition [15]: Active | Activity (HCT-116 [16]): 39.4% | inhibition [17]: Active | IC50 [18]: 13.1 nM | Activity (K562 [19]): 10.9% | Activity (HCT-116 [20]): 3.3% | Activity (K562 [21]): 28.7%
